# Test results as given in ChEMBL document CHEMBL5390295, “Isolinderalactone Ameliorates the Pathology of Alzheimer's Disease by Inhibiting the JNK Signaling Pathway” (2023).
# Active and inactive are the calls of the source. The rule behind the calls is not given here.
# Experiments:
# PC-12 [1] = test: Neuroprotective activity against Abeta1-42 induced rat PC12 cells assessed as increase in cell viability at 10 uM preincubated for 3 hrs followed by Abeta1-42 induction and measured after 24 hrs in the presence of SP600125 by MTT assay; type: functional, cell-based; details: time 27.0 hrs
# Method in brief: (§1)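 PC12 cells were seeded at 5×10^3/well and pretreated 3 h with test compound (range or 10 μM), with or without SP600125 1.25 μM for 0.5 h beforehand. Cells were then exposed to 10 μM Aβ1–42 oligomers for 24 h. MTT 0.5 mg/mL was added for 3–4 h, formazan dissolved in DMSO, and absorbance read at 570 nm. Viability is given as % of control.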
# PC-12 [2] = test: Neuroprotective activity against in Abeta1-42 induced rat PC12 cells assessed as effect on cleaved caspase-3 level at 10 uM preincubated for 3 hrs followed by Abeta1-42 induction and measured after 24 hrs in the presence of SP600125 by Western blot analysis; type: functional, cell-based; details: time 27.0 hrs
# Method in brief: (§2)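 Aβ1–42 challenge in PC12 cells was 10 μM for 24 h after 3 h pretreatment at 10 μM. SP600125 (1.25 μM) was added 0.5 h before pretreatment where used. Cells were lysed in RIPA and protein measured by BCA. Blotting used PVDF transfer, 5% BSA/TBST block for 2 h, primaries 1:1000 overnight at 4 °C, and HRP secondary for 2 h. Bcl-2/Bax ratio and band intensities were quantified.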
# Mus musculus [3] = test: Anti-alzheimer activity in hippocampus of APP/PS1 dE9 double transgenic mouse model assessed as decrease in the level of caspase-3 activation at 10 mg/kg, ip administered once daily for 30 consecutive days by Western blot analysis; type: functional, organism-based; details: time 30.0 day
# Method in brief: (§3)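 Hippocampal homogenates from dosed APP/PS1 mice were extracted in RIPA and protein measured by BCA. Samples were run by SDS electrophoresis, transferred to 0.22 μm PVDF for 90 min, blocked with 5% BSA in TBST for 2 h at RT, and probed with primaries 1:1000 overnight at 4 °C. HRP secondary was applied for 2 h at RT.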
# PC-12 [4] = test: Neuroprotective activity against rat PC12 cells assessed as reversal of Abeta1-42 induced Bax expression at 10 uM preincubated for 3 hrs followed by Abeta1-42 induction and measured after 24 hrs by Western blot analysis; type: functional, cell-based; details: time 27.0 hrs; method in brief: as §2
# PC-12 [5] = test: Neuroprotective activity against Abeta1-42 induced rat PC12 cells assessed as decrease in JNK phosphorylation level at 10 uM preincubated for 3 hrs followed by Abeta1-42 induction and measured after 24 hrs by Western blot analysis; type: functional, cell-based; details: time 27.0 hrs; method in brief: as §2
# PC-12 [6] = test: Neuroprotective activity against Abeta1-42 induced rat PC12 cells assessed as increase in cell viability at 10 uM preincubated for 3 hrs followed by Abeta1-42 induction and measured after 24 hrs by MTT assay; type: functional, cell-based; details: time 27.0 hrs; method in brief: as §1
# Mus musculus [7] = test: Anti-alzheimer activity in hippocampus of APP/PS1 dE9 double transgenic mouse model assessed as suppression in p-JNK level at 10 mg/kg, ip administered once daily for 30 consecutive days by Western blot analysis; type: functional, organism-based; details: time 30.0 day; method in brief: as §3
# Mus musculus [8] = test: Anti-alzheimer activity against mouse model APP/PS1 dE9 double transgenic mouse model assessed as improvement in average movement speed at 1 to 10 mg/kg, ip administered once daily for 30 consecutive days measured on day 1 by novel object recognition test; type: functional, organism-based; details: dose 1-10 mg/kg, time 31.0 day
# Mus musculus [9] = test: Anti-alzheimer activity against APP/PS1 dE9 double transgenic mouse model assessed as increase in time spent in the target quadrant at 10 mg/kg, ip administered once daily for 30 consecutive days measured on day 5 by morris water maze test; type: functional, organism-based; details: time 35.0 day
# Method in brief: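 Female APP/PS1 mice, 10 months old, about 30 g, 10 per group. Dosing was intraperitoneal in 1× PBS, once daily for one month (1 or 10 mg/kg test; 5 mg/kg donepezil). WT and untreated APP/PS1 controls got PBS. Morris water maze: training days 1–4, averaged escape latency. Day-5 probe trial ran 60 s with the platform removed, recording platform crossings and time per quadrant. Mean ± SEM.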
# PC12 = test: Restoration of mitochondrial membrane potential in Abeta1-42 induced rat PC12 cells at 10 uM preincubated for 3 hrs followed by Abeta1-42 induction and measured after 24 hrs by JC-1 staining based analysis; type: cell-based; details: time 27.0 hrs
# Method in brief: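 PC12 cells pretreated 3 h, then exposed to 10 μM Aβ1–42 oligomer for 24 h. Cells were loaded with JC-1 (10 μg/mL, serum-free medium) for 30 min at 37 °C and washed twice in PBS. Plate-reader fluorescence was read as red (ex 560/em 595) and green (ex 485/em 535); Δψm = red/green ratio, normalized to control. Mean ± SEM, three experiments.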
# PC-12 [10] = test: Neuroprotective activity against Abeta1-42 induced rat PC12 cells assessed as effect on Bcl2/Bax ratio level at 10 uM preincubated for 3 hrs followed by Abeta1-42 induction and measured after 24 hrs in the presence of SP600125 by Western blot analysis; type: functional, cell-based; details: time 27.0 hrs; method in brief: as §2
# PC-12 [11] = test: Neuroprotective activity against in Abeta1-42 induced rat PC12 cells assessed as effect on P38MAPK protein level at 10 uM preincubated for 3 hrs followed by Abeta1-42 induction and measured after 24 hrs by Western blot analysis; type: functional, cell-based; details: time 27.0 hrs; method in brief: as §2
# PC-12 [12] = test: Neuroprotective activity against Abeta1-42 induced rat PC12 cells assessed as reduction in ROS level at 10 uM preincubated for 3 hrs followed by Abeta1-42 induction and measured after 24 hrs by y DCFH2-DA probe based analysis; type: functional, cell-based; details: time 27.0 hrs
# Method in brief: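 PC12 cells were pretreated 3 h at 10 μM, then given 10 μM Aβ1–42 for 24 h. Cells were loaded with DCFH-DA 10 μM in FBS-free DMEM for 30 min in the dark and washed. Fluorescence was read at Ex 488/Em 525 nm.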
# PC-12 [13] = test: Neuroprotective activity in Abeta1-42 induced rat PC12 cells assessed as decrease in cleaved caspase-3 level at 10 uM preincubated for 3 hrs followed by Abeta1-42 induction and measured after 24 hrs; type: functional, cell-based; details: time 27.0 hrs; method in brief: as §2
# Mus musculus [14] = test: Anti-alzheimer activity against APP/PS1 dE9 double transgenic mouse model assessed as improvement in exploration time for novel object at 10 mg/kg, ip administered once daily for 30 consecutive days measured on day 2 by novel object recognition test; type: functional, organism-based; details: time 32.0 day
# Method in brief: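 Same mouse cohort and ip PBS dosing schedule (1 or 10 mg/kg; donepezil 5 mg/kg). Novel object recognition: two objects, 5 min session, with exploration frequency and duration scored within 2–3 cm of objects. After 24 h one object was replaced by a novel object and a second 5 min session was recorded.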
# Mus musculus [15] = test: Anti-alzheimer activity in hippocampus of APP/PS1 dE9 double transgenic mouse model assessed as reduction in APP/beta-amyloid level at 10 mg/kg, ip administered once daily for 30 consecutive days by Western blot analysis; type: functional, organism-based; details: time 30.0 day; method in brief: as §3
# PC-12 [16] = test: Neuroprotective activity in rat PC12 cells assessed as reversal of Abeta1-42 decreased in Bcl-2 expression level at 10 uM preincubated for 3 hrs followed by Abeta1-42 induction and measured after 24 hrs by Western blot analysis; type: functional, cell-based; details: time 27.0 hrs; method in brief: as §2
smiles,measurement,setting,value
C=C[C@@]1(C)Cc2occ(C)c2[C@@H]2OC(=O)C(=C)[C@@H]21 [ISOLINDERALACTONE],Activity,PC-12 [1],inactive
same,Activity,PC-12 [2],inactive
same,Activity,Mus musculus [3],Active
same,Activity,PC-12 [4],Active
same,Activity,PC-12 [5],Active
same,Activity,PC-12 [6],Active
same,Activity,Mus musculus [7],Active
same,Activity,Mus musculus [8],Active
same,Activity,Mus musculus [9],Active
same,Activity,PC12,Active
same,Activity,PC-12 [10],inactive
same,Activity,PC-12 [11],inactive
same,Activity,PC-12 [12],Active
same,Activity,PC-12 [13],Active
same,Activity,Mus musculus [14],Active
same,Activity,Mus musculus [15],Active
same,Activity,PC-12 [16],Active
